Drawing on ChEMBL document CHEMBL3272355, “Structure--activity relationships in cephalosporins prepared from penicillins. 1. 7beta-Acylamino derivatives of 3-benzyl- and 3-(3-pyridylmethyl)ceph-3-em-4-carboxylic acids” (1977), this text covers MIC for 14 compounds.

≈ marks a conversion by molar mass, not a printed value.

One assay deals with Proteus mirabilis. The experiment in a line: Antibacterial activity against Proteus mirabilis assessed as growth inhibition after 18 hrs by serial dilution method. Type of assay: functional. The gist of the method: (§1)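 Agar dilution MIC: serial dilutions in nutrient agar, each spot-inoculated with 0.001 mL of undiluted overnight broth culture. MIC read after 18 h incubation at 37 °C.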

Assay [1] relates to Staphylococcus aureus. The experiment in a line: Antibacterial activity against beta-lactamase producing benzylpenicillin-resistant Staphylococcus aureus Russell assessed as growth inhibition after 18 hrs by serial dilution method. Type of assay: functional.
For a further assay, the system named is Salmonella typhi. Nature of the assay: Antibacterial activity against Salmonella typhi assessed as growth inhibition after 18 hrs by serial dilution method. In kind it is functional, Salmonella enterica subsp. enterica serovar Typhi. The settings on record: Salmonella enterica.
For the next assay, the system named is Klebsiella aerogenes. Nature of the assay: Antibacterial activity against Klebsiella aerogenes assessed as growth inhibition after 18 hrs by serial dilution method. In kind it is functional. The gist of the method:
as §1

In the next assay the test system is Shigella sonnei. The experiment in a line: Antibacterial activity against Shigella sonnei assessed as growth inhibition after 18 hrs by serial dilution method. In kind it is functional. The gist of the method:
as §1

The test system of the next assay is Escherichia coli. Nature of the assay: Antibacterial activity against Escherichia coli assessed as growth inhibition after 18 hrs by serial dilution method. In kind it is functional. The gist of the method:
as §1

Assay [2] relates to Staphylococcus aureus. The experiment in a line: Antibacterial activity against Staphylococcus aureus Oxford assessed as growth inhibition after 18 hrs by serial dilution method. In kind it is functional. The gist of the method: as §1

For orientation: MIC means the lowest concentration found to suppress growth. Regarding `O=C(Cn1ncnn1)N[C@@H]1C(=O)N2C(C(=O)O)=C(Cc3ccccc3)CS[C@H]12`, the MIC in the assay on Proteus mirabilis was 125 µg/mL (≈ 312 µM); with Staphylococcus aureus [1] it was 1.25 µg/mL (≈ 3.12 µM); with Salmonella typhi, more than 500 µg/mL; in the assay on Klebsiella aerogenes, 500 µg/mL (≈ 1250 µM); in the assay with Shigella sonnei, 125 µg/mL (≈ 312 µM); in the assay with Escherichia coli it was more than 500 µg/mL. In the assay with Staphylococcus aureus [2], the MIC turned out to be 0.12 µg/mL (≈ 0.3 µM).
On to `C[C@@H](N)C(=O)N[C@@H]1C(=O)N2C(C(=O)O)=C(Cc3ccccc3)CS[C@H]12`, for which the MIC with Proteus mirabilis is more than 100 µg/mL; in the assay on Staphylococcus aureus [1], 10 µg/mL (≈ 27.7 µM); with Salmonella typhi it was more than 100 µg/mL; with Klebsiella aerogenes it was more than 100 µg/mL; in the assay with Shigella sonnei it was more than 100 µg/mL; in the assay on Escherichia coli, more than 100 µg/mL. Moreover, the MIC in the assay with Staphylococcus aureus [2] was 5 µg/mL (≈ 13.8 µM).
With `N[C@@H](C(=O)N[C@@H]1C(=O)N2C(C(=O)O)=C(Cc3ccccc3)CS[C@H]12)C1CC1`, the MIC was more than 250 µg/mL in the assay with Proteus mirabilis; 12.5 µg/mL (≈ 32.3 µM) with Staphylococcus aureus [1]; more than 250 µg/mL in the assay with Salmonella typhi; more than 250 µg/mL with Klebsiella aerogenes; more than 250 µg/mL in the assay on Shigella sonnei; more than 250 µg/mL with Escherichia coli. Further, the MIC in the assay on Staphylococcus aureus [2] was 5 µg/mL (≈ 12.9 µM).
For the compound `N[C@@H](C(=O)N[C@@H]1C(=O)N2C(C(=O)O)=C(Cc3ccccc3)CS[C@H]12)c1ccc(O)cc1`, the minimal inhibitory concentration (MIC) turned out to be 25 µg/mL (≈ 56.9 µM) with Proteus mirabilis; 1.25 µg/mL (≈ 2.84 µM) in the assay on Staphylococcus aureus [1]; 5 µg/mL (≈ 11.4 µM) in the assay on Salmonella typhi; 5 µg/mL (≈ 11.4 µM) in the assay with Klebsiella aerogenes; 12.5 µg/mL (≈ 28.4 µM) in the assay with Shigella sonnei; 12.5 µg/mL (≈ 28.4 µM) in the assay on Escherichia coli. In the assay on Staphylococcus aureus [2], the MIC worked out at 0.12 µg/mL (≈ 0.273 µM).
Consider `O=C(COc1ccccc1)N[C@@H]1C(=O)N2C(C(=O)O)=C(Cc3cccnc3)CS[C@H]12`, for which the MIC was determined as 125 µg/mL (≈ 294 µM) in the assay on Proteus mirabilis; 0.12 µg/mL (≈ 0.282 µM) in the assay with Staphylococcus aureus [1]; 500 µg/mL (≈ 1180 µM) with Salmonella typhi; 500 µg/mL (≈ 1180 µM) with Klebsiella aerogenes; 500 µg/mL (≈ 1180 µM) in the assay with Shigella sonnei; 500 µg/mL (≈ 1180 µM) with Escherichia coli. Besides, the MIC with Staphylococcus aureus [2] turned out to be 0.02 µg/mL (≈ 0.047 µM).
With `CCSCC(=O)N[C@@H]1C(=O)N2C(C(=O)O)=C(Cc3cccnc3)CS[C@H]12`, the MIC in the assay with Proteus mirabilis is 25 µg/mL (≈ 63.5 µM); in the assay with Staphylococcus aureus [1] it was 1.25 µg/mL (≈ 3.18 µM); in the assay with Salmonella typhi it was 50 µg/mL (≈ 127 µM); in the assay on Klebsiella aerogenes it was 50 µg/mL (≈ 127 µM); with Shigella sonnei, 50 µg/mL (≈ 127 µM); with Escherichia coli it was 50 µg/mL (≈ 127 µM). Moreover, the MIC in the assay on Staphylococcus aureus [2] turned out to be 0.05 µg/mL (≈ 0.127 µM).
On to `O=C(O)C1=C(Cc2cccnc2)CS[C@@H]2[C@H](NC(=O)[C@H](O)c3ccccc3)C(=O)N12`, for which the MIC in the assay with Proteus mirabilis worked out at 5 µg/mL (≈ 11.8 µM); in the assay on Staphylococcus aureus [1], 12.5 µg/mL (≈ 29.4 µM); in the assay with Salmonella typhi it was 2.5 µg/mL (≈ 5.88 µM); in the assay on Klebsiella aerogenes it was 2.5 µg/mL (≈ 5.88 µM); with Shigella sonnei, 2.5 µg/mL (≈ 5.88 µM); with Escherichia coli it was 2.5 µg/mL (≈ 5.88 µM). In addition, in the assay on Staphylococcus aureus [2], the MIC was found to be 0.25 µg/mL (≈ 0.588 µM).
Turning to `O=C(Cc1ccncc1)N[C@@H]1C(=O)N2C(C(=O)O)=C(Cc3cccnc3)CS[C@H]12`, the MIC turned out to be 10 µg/mL (≈ 24.4 µM) in the assay with Proteus mirabilis; 25 µg/mL (≈ 60.9 µM) with Staphylococcus aureus [1]; 10 µg/mL (≈ 24.4 µM) in the assay with Salmonella typhi; 10 µg/mL (≈ 24.4 µM) in the assay on Klebsiella aerogenes; 25 µg/mL (≈ 60.9 µM) with Shigella sonnei; 25 µg/mL (≈ 60.9 µM) with Escherichia coli. Moreover, the MIC with Staphylococcus aureus [2] was 0.12 µg/mL (≈ 0.292 µM).
Regarding `O=C(CSc1ccncc1)N[C@@H]1C(=O)N2C(C(=O)O)=C(Cc3cccnc3)CS[C@H]12`, the MIC with Proteus mirabilis turned out to be 100 µg/mL (≈ 226 µM); in the assay with Staphylococcus aureus [1], 1 µg/mL (≈ 2.26 µM); in the assay with Salmonella typhi, 10 µg/mL (≈ 22.6 µM); with Klebsiella aerogenes, 5 µg/mL (≈ 11.3 µM); in the assay on Shigella sonnei it was 25 µg/mL (≈ 56.5 µM); in the assay on Escherichia coli it was 25 µg/mL (≈ 56.5 µM). The MIC in the assay with Staphylococcus aureus [2] was less than 0.02 µg/mL.
For `O=C(O)C1=C(Cc2cccnc2)CS[C@@H]2[C@H](NC(=O)C(C(=O)Oc3ccccc3)c3cccs3)C(=O)N12` (some centres not stated), the minimum inhibitory concentration (MIC) came out at 12.5 µg/mL (≈ 23.3 µM) with Proteus mirabilis; 50 µg/mL (≈ 93.4 µM) with Salmonella typhi; 12.5 µg/mL (≈ 23.3 µM) in the assay on Klebsiella aerogenes; 12.5 µg/mL (≈ 23.3 µM) with Shigella sonnei; 12.5 µg/mL (≈ 23.3 µM) in the assay with Escherichia coli; 12.5 µg/mL (≈ 23.3 µM) in the assay on Staphylococcus aureus [2].
Regarding `N[C@@H](C(=O)N[C@@H]1C(=O)N2C(C(=O)O)=C(Cc3cccnc3)CS[C@H]12)C1CC1`, the MIC was determined as 500 µg/mL (≈ 1290 µM) in the assay with Proteus mirabilis; 12.5 µg/mL (≈ 32.2 µM) in the assay on Staphylococcus aureus [1]; 250 µg/mL (≈ 644 µM) with Salmonella typhi; 250 µg/mL (≈ 644 µM) with Klebsiella aerogenes; 250 µg/mL (≈ 644 µM) in the assay on Shigella sonnei; 500 µg/mL (≈ 1290 µM) in the assay on Escherichia coli. Besides, the MIC in the assay on Staphylococcus aureus [2] came to 5 µg/mL (≈ 12.9 µM).
As to `NC(C(=O)N[C@@H]1C(=O)N2C(C(=O)O)=C(Cc3cccnc3)CS[C@H]12)c1cccs1` (some centres not stated), the MIC with Proteus mirabilis was found to be 12.5 µg/mL (≈ 29 µM); in the assay on Staphylococcus aureus [1], 5 µg/mL (≈ 11.6 µM); in the assay with Salmonella typhi, 2.5 µg/mL (≈ 5.81 µM); with Klebsiella aerogenes it was 5 µg/mL (≈ 11.6 µM); with Shigella sonnei, 5 µg/mL (≈ 11.6 µM); in the assay with Escherichia coli, 12.5 µg/mL (≈ 29 µM). In addition, the minimum inhibitory concentration (MIC) in the assay on Staphylococcus aureus [2] was 0.5 µg/mL (≈ 1.16 µM).
In the case of `O=C(Cc1cccs1)N[C@@H]1C(=O)N2C(C(=O)O)=C(Cc3cccnc3)CS[C@H]12`, the MIC with Proteus mirabilis was 25 µg/mL (≈ 60.2 µM); in the assay on Staphylococcus aureus [1], 10 µg/mL (≈ 24.1 µM); in the assay with Salmonella typhi it was 5 µg/mL (≈ 12 µM); with Klebsiella aerogenes, 25 µg/mL (≈ 60.2 µM); in the assay on Shigella sonnei, 25 µg/mL (≈ 60.2 µM); in the assay on Escherichia coli, 25 µg/mL (≈ 60.2 µM). In addition, in the assay with Staphylococcus aureus [2], the MIC amounted to 0.05 µg/mL (≈ 0.12 µM).
Regarding `NC(CC(=O)N[C@@H]1C(=O)N2C(C(=O)O)=C(Cc3cccnc3)CS[C@H]12)C1CC=CCC1` (mixture of isomers), the MIC stood at 250 µg/mL in the assay with Proteus mirabilis; 1.25 µg/mL in the assay with Staphylococcus aureus [1]; 125 µg/mL in the assay on Salmonella typhi; 125 µg/mL with Klebsiella aerogenes; 125 µg/mL in the assay with Shigella sonnei; 125 µg/mL with Escherichia coli. The MIC in the assay with Staphylococcus aureus [2] is 0.5 µg/mL.
